According to ChEMBL document CHEMBL4014319, “Tolvaptan-Type Vasopressin Receptor Ligands: Important Role of Axial Chirality in the Active Form” (J Med Chem, 2017):

Columns and labels:
Vasopressin V1a receptor = Vasopressin V1a receptor (Homo sapiens, UniProt P37288); test: Displacement of [125I] phenylacetyl-D-Tyr(Me)-Phe-Gln-Asn-Arg-Pro-Arg-Tyr-NH2 from human recombinant vasopressin V1a receptor expressed in HEK293 after 2 hrs by liquid scintillation counting method; assay type: cell-based
Summary of the method: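 Recombinant human V1a receptor expressed in HEK-293 cells, tested in 50 mM Tris-HCl pH 7.4 buffer with 5 mM MgCl2 and 0.1% BSA. Incubation 2 h at 25 °C in 1% DMSO. Compounds were ≥99% pure by HPLC and were kept at low temperature after isolation to prevent isomerization. Ki is the mean of duplicate measurements.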

Vasopressin V2 receptor = Vasopressin V2 receptor (Homo sapiens, UniProt P30518); test: Displacement of [3H] (Arg8)-vasopressin from human vasopressin V2 receptor expressed in CHOK1 cell membranes after 2 hrs by liquid scintillation counting method
Sequence of Vasopressin V2 receptor (P30518 whole entry): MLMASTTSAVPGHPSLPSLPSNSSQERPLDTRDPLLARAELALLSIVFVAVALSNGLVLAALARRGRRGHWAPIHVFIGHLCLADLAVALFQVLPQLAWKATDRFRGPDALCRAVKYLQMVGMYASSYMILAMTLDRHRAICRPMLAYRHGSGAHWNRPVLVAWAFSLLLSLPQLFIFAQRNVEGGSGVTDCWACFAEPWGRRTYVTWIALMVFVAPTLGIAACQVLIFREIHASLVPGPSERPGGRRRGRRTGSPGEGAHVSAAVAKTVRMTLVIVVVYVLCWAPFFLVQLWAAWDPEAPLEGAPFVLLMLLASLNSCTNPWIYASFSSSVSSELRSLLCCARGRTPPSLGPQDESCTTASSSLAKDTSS
Summary of the method: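 Membranes (9 μg aliquot) prepared from CHO-K1 cells stably transfected with human V2 receptor, in 50 mM Tris-HCl pH 7.4, 10 mM MgCl2, 0.1% BSA. Incubated with 4 nM [3H](Arg8)-vasopressin for 2 h at 25 °C in 1% DMSO. Compounds were ≥99% pure by HPLC. Ki is the mean of duplicate measurements.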

Sequence of Vasopressin V1a receptor (P37288 whole entry): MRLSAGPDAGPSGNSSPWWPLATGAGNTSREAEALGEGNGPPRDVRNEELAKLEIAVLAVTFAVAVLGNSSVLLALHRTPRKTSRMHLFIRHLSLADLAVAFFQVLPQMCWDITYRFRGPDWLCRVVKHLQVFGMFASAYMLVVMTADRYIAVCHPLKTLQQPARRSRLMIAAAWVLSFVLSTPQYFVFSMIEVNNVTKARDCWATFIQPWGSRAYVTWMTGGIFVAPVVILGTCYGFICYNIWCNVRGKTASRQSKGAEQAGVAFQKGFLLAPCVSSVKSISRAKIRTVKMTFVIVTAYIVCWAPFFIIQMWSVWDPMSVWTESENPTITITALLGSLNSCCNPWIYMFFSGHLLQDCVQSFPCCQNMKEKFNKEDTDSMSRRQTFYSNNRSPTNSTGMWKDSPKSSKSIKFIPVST

Row | Structure (SMILES) | Ki (Vasopressin V1a receptor) | Ki (Vasopressin V2 receptor)
1 | Cc1ccccc1C(=O)Nc1ccc(C(=O)N2CCC[C@@H](O)c3cccc(C)c32)cc1 | 2.84 nM | 140 nM
2 | Cc1ccccc1C(=O)Nc1ccc(C(=O)N2CCC[C@@H](O)c3ccccc32)cc1 | 1.03 nM | 8.3 nM
3 | Cc1ccccc1C(=O)Nc1ccc(C(=O)N2CCCC(O)c3cccc(C)c32)cc1 (stereo not drawn) | 6.26 nM | 170 nM
4 | Cc1ccccc1C(=O)Nc1ccc(C(=O)N2CCC[C@H](O)c3ccccc32)cc1 | 1.85 nM | 4.87 nM
5 | Cc1ccccc1C(=O)Nc1ccc(C(=O)N2CCCC(O)c3ccccc32)cc1 (racemic) | 1.58 nM | 7.56 nM
6 | Cc1ccccc1C(=O)Nc1ccc(C(=O)N2CCCC(O)c3c(C)cccc32)cc1 (racemic) | 6.75 nM | 160 nM

Continued by falling Ki (Vasopressin V1a receptor), values first:

Row | Ki (Vasopressin V1a receptor) | Ki (Vasopressin V2 receptor) | Structure (SMILES)
7 | 78 nM | 1790 nM | Cc1ccccc1C(=O)Nc1ccc(C(=O)N2CCC[C@@H](O)c3c(C)cccc32)cc1 (atropisomer aR)
8 | 4.68 nM | 54 nM | Cc1ccccc1C(=O)Nc1ccc(C(=O)N2CCC[C@H](O)c3cccc(C)c32)cc1
9 | 2.06 nM | 46 nM | Cc1ccccc1C(=O)Nc1ccc(C(=O)N2CCC[C@H](O)c3c(C)cccc32)cc1
